Most compounds without a hit are left out; they make up all but 2.1% or so of the library.
Runt-CBFb FRET = inhibitors of RUNX1 Runt–CBFb binding, primary screen, biochemical, FRET, Cerulean-Runt, Venus-CBFb, uHTS. Runt-related transcription factor 1 (Homo sapiens) + Core-binding factor subunit beta …. Cerulean-Runt/Venus-CBFb FRET ratio 530/480, 1 h. inhibition, % at 20 µM. actives 0.46% (n = 220,000). AID 1496, 2009;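 active = inhibition over about 50% at 20 µM in the single-dose screen, limit read from the data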;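 also: 0% = DMSO wells and 100% = excess unlabeled CBFb competitor control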
Target sequence (Q01196 whole entry, looked up): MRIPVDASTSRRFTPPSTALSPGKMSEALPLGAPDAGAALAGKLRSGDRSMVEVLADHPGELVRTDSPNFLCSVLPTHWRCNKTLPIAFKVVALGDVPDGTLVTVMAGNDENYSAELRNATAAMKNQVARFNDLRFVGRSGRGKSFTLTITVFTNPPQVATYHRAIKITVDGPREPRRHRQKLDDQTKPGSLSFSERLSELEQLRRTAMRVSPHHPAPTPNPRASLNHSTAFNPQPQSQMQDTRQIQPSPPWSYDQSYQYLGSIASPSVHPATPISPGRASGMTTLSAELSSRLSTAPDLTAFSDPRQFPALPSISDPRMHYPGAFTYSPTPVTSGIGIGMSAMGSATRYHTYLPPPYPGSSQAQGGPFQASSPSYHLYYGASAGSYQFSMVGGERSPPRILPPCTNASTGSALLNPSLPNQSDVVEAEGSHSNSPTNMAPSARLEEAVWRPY
Target sequence (Q13951 whole entry, looked up): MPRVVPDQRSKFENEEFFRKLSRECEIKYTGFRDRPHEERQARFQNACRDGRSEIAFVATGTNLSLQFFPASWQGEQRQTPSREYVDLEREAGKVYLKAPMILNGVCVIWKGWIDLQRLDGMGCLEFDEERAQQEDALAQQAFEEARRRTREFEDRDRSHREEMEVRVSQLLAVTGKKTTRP
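Assay system: Cerulean-tagged RUNX1 Runt domain (FRET donor) fusion protein / Amount: 100 nM each of Venus-CBFb and Cerulean-Runt domain / Medium: Tris buffer pH 7.5 with salts and BSA / Also added: Venus-CBFb 100 nM / Schedule: 1 h complex formation plus 1 h compound treatment, room temperature / Signal: FRET fluorescence / Read-out: loss of energy transfer signal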
Runt-SMMHC FRET = inhibitors of RUNX1 Runt–CBFb-SMMHC binding, primary screen, biochemical, FRET, Cerulean-Runt, Venus-CBFb-SMMHC, uHTS; Runt-related transcription factor 1 (Homo sapiens) + Core-binding factor subunit beta …; Cerulean-Runt/Venus-CBFb-SMMHC FRET ratio 530/480, 1 h; inhibition, % at 20 µM; actives 0.74% (n = 220,000); AID 1434, 2008;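 active = mean inhibition across duplicate retests at 20 µM reaching about 50%, limit read from the data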;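 also: 0% = DMSO wells and 100% = wells with excess untagged CBFb-SMMHC; inhibitors lower the FRET ratio by blocking Runt binding to CBFb-SMMHC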
zVAD death inh = inhibitors of zVAD-triggered necroptosis, primary screen, L929 cells; AID 1377, 2008; L929 zVAD necroptosis rescue, ATP luminescence, 24 h; with zVAD 60 µM; viability rescue, % at 10 µM; actives 0.38% (n = 220,000);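 active = activation, scaled between plate controls, above about 75%, limit read from the data; inactive = activation under that limit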;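 also: 0% = zVAD with DMSO and 100% = DMSO alone without zVAD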
TNF necrop inh = inhibitors of TNF-alpha triggered necroptosis, primary screen, cell-based, Jurkat FADD-/-, single concentration. actives 0.068% (n = 220,000). activation (protection from cell death), % at 10 µM. AID 463075, 2010. Jurkat FADD-/- TNF necroptosis rescue, ATP luminescence, 24 h; 0 = TNF only, 100 = no-TNF cells;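 active = activation, meaning protection from cell death, of at least 50% relative to plate controls; inactive = activation below 50%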;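 also: necroptosis triggered by 40 ng/mL TNF-alpha added together with compound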
Hck-Nef inh = inhibitors of Nef-activated human Hck kinase, primary screen, biochemical, Z-Lyte FRET, 384-well, Hck-YEEI; inhibition, % at 20 µM; Recombinant Hck-YEEI plus Nef, Z-Lyte FRET kinase assay; actives 0.68% (n = 220,000); Tyrosine-protein kinase HCK (Homo sapiens), P08631;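 active = Hck-Nef kinase inhibition above about 50%, limit read from the data; inactive = inhibition below that limit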;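 also: 0% = DMSO with Hck plus Nef and 100% = Hck alone without Nef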
RanGTP-Imp inh = inhibitors of RanGTP-importin-beta interaction, primary screen, biochemical, FRET, CFP-Ran, YFP-importin-beta, homogeneous; Ran GTPase (GTP-bound) - importin-beta complex; cell-free CFP-Ran/YFP-importin-beta FRET ratio; inhibition, % (concentration not given with the values); actives 1.1% (n = 300,000); AID 2216, 2009;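 active = more than half of the replicate wells show a fall in the fluorescence ratio signal beyond about 16%, limit read from the data, passing the limit was not always enough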;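 also: 0% = DMSO wells and 100% = Ran loaded with GDP instead of GTP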
YIC FRET counter = YIC intramolecular FRET probe signal interference, dose response, counter-screen for RanGTP-importin-beta inhibitor project, biochemical, fluorescence FRET; AID 435026, 2010; shares compounds with RanGTP-Imp inh; IC50, µM; Purified YIC probe, intramolecular FRET ratio YFP/CFP; actives 40% (n = 1,000);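 active = fitted half-maximal inhibitory concentration no more than tenfold above the top dose tested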
Active calls of the source: *; ? = inconclusive; . = not tested or not shown.

SMILES	Runt-CBFb FRET	Runt-SMMHC FRET	zVAD death inh	TNF necrop inh	Hck-Nef inh	RanGTP-Imp inh	YIC FRET counter
O=c1[nH]c(-[n+]2ccc3ccccc3c2)c(/C=N/N=C(\[O-])c2ccccc2)s1	.	.	.	.	.	24.7*	>50
CC(=O)O/N=C/c1c(Cl)n(C)c2ccccc12	-1.2	3.8	0.9	-0.3	7.1	47.8*	>50
Cc1sc2ncnc(NCc3cccnc3)c2c1C	14.8	36.6	-1.0	-2.8	6.1	36.6*	>50
Cc1[nH]c2ccccc2c1/C=C/c1nc2ccccc2c(=O)n1CCO	-44.8	-10.5	15.2	-10.6	-5.7	16.9*	9.01*
CCN1CCN(c2cc(=O)n(Cc3ccc(F)cc3)c(=O)[nH]2)CC1	-78.7	-6.1	1.9	0.8	17.5	28.8*	>50
COc1cc(C(=O)NCCNc2nc3c(C)c(C)ccc3cc2C#N)cc(OC)c1OC	.	.	.	.	.	2.2	.
N#Cc1cc2cc3c(cc2nc1N1CCOCC1)OCO3	96.9*	108.7*	-0.2	-1.5	9.9	38.5*	9.02*
CCc1ccc(CNc2ccc3c(c2)ncn3CC)cc1	.	.	.	.	.	17.5*	>50
CCCc1nn2c(N)c(/C=C3\C=Nc4ccccc43)c(=O)nc2s1	3.5	-22.6	0.3	5.9	23.9	-11.2	.
COc1ccc(C(C(=O)NC2CCCCC2)N(C(=O)c2ccco2)c2ccccc2C(C)=O)cc1 (stereo unspecified)	.	.	.	.	.	1.7	.
Cc1cccc2cc(C#N)c(SCC(=O)NCC3CCCO3)nc12 (stereo unspecified)	-2.8	-0.7	-1.0	1.1	0.8	2.9	.
O=c1cc(N2CCN(Cc3ccccc3)CC2)[nH]c(=O)n1-c1ccc(Br)cc1	3.2	0.0	0.0	0.1	1.3	31.1*	>50
N#CC1=C(N)Oc2cc(O)ccc2C1c1ccncc1 (stereo unspecified)	-38.4	-109.1	-0.3	-6.1	1.8	-28.2	.
CCOC(=O)N/N=C(\C)c1ccc(C)c([N+](=O)[O-])c1	1.3	4.1	4.2	2.4	0.3	?	.
O=C(O)c1cc(S(=O)(=O)Nc2ccc(OCc3ccccc3)cc2)ccc1Br	.	.	.	.	.	-5.4	.
CCc1cc2c(-c3ccccc3)cc(=O)oc2cc1OC(C)C(=O)O (stereo unspecified)	.	.	.	.	.	9.5	.
CCOCCCNC(=O)c1cc(-c2ccc(Br)s2)nc2ccccc12	.	.	.	.	.	19.3*	27.9*
COc1ccc(-c2nc(NC(=O)c3n[nH]c(=O)c4ccccc34)sc2C)cc1	-13.8	-32.6	0.0	1.2	2.1	21.9*	>50
CC(C)Cc1nn2c(N)c(/C=C3\C=Nc4ccccc43)c(=O)nc2s1	-85.0	-53.5	0.8	1.4	16.7	24.6*	>50
C=C1CCN([C@H](C(=O)OCc2cccc(C)c2)C(C)C)S(=O)(=O)c2ccccc21	-1.6	0.6	1.0	2.6	18.6	3.5	.
Nc1c(S(=O)(=O)c2ccccc2)c2nc3ccccc3nc2n1CCN1CCOCC1	0.9	6.7	.	1.5	18.6	2.9	.
Cc1cccc(C(=O)NCC(=O)OCC(=O)N(C)CC(=O)Nc2ccc(F)cc2)c1	.	.	.	.	.	1.3	.
CCC(C)[C@H](NC(=O)C1CC(=O)N(c2ccc3c(c2)OCO3)C1)C(=O)NC1CCCCC1 (stereo partly specified)	.	.	.	.	.	-5.2	.
COc1ccc(-c2c(N)nnc3c2[nH]c2ccccc23)cc1OC	0.1	3.9	70.8	1.2	2.0	26.6*	>50
Cc1oc(-c2ccc(Cl)cc2)nc1CN1CCC(C(=O)NCCCN2CCCC(C)C2)CC1 (stereo unspecified)	.	.	.	.	.	1.8	.
SMILES	Runt-CBFb FRET	Runt-SMMHC FRET	zVAD death inh	TNF necrop inh	Hck-Nef inh	RanGTP-Imp inh	YIC FRET counter
CS(=O)(=O)c1nsc2nc(=O)c(/C=C3\C=Nc4ccccc43)c(N)n12	29.2	73.0*	2.6	0.9	26.3	25.0*	20.1*
Cn1c(=O)c2c(ncn2CCOc2ccc(F)cc2)n(C)c1=O	.	.	.	.	.	16.4*	>50
CC1CC(C)CN(C(=O)C2CCN(S(=O)(=O)c3c(Cl)cccc3Cl)CC2)C1 (stereo unspecified)	.	.	.	.	.	1.5	.
COc1ccc(N2CCN(S(=O)(=O)c3cccc4cccnc34)CC2)cc1	2.8	0.8	0.8	-0.2	14.3	-3.6	.
Cc1ccc(NC(=O)C2=C(O)c3sccc3N(C)S2(=O)=O)cc1	5.3	23.1	0.5	-2.3	2.6	1.0	.
C=CCc1cc(Cl)ccc1OCCOCCN(C)C	3.5	-1.1	-0.9	5.4	-3.7	-2.1	.
O=C(CN1CCN(Cc2ccccc2)CC1)NC(=O)NC1CCCCC1	0.1	-2.8	1.0	0.5	-0.2	-3.7	.
O=C(CN1C(=O)NC2(CCCC2)C1=O)Nc1nc2c(F)cc(F)cc2s1	.	.	.	.	.	19.7*	>50
COc1ccccc1NC(=O)CN1CCN(CC(=O)Nc2ccc(C)c(F)c2)CC1	.	.	.	.	.	27.0*	>50
Cc1noc(C)c1C(=O)Nc1cccc2ncccc12	.	.	.	.	.	2.7	.
O=C(NCc1ccccn1)c1ccc(NS(=O)(=O)c2ccccc2)cc1	.	.	.	.	.	2.2	.
NS(=O)(=O)c1cccc(NC(=O)CCSc2ccc(Cl)cc2)c1	9.3	-21.7	11.6	0.7	7.5	18.5*	>50
C/C(=N\NC(=S)NCc1ccccc1)c1cccc(Br)c1	0.5	-3.9	-0.3	-1.5	1.2	46.1*	>50
COC(=O)c1cc(C(=O)OC)[nH]n1	1.9	-2.7	0.2	0.3	14.9	20.0*	>50
COc1ccc(CCNC(=O)[C@@H](NC(=O)c2ccccc2F)C(C)C)cc1OC	1.5	2.5	1.6	0.9	24.7	1.3	.
COc1cc(NC(=O)c2cccc(NC3=NC4CS(=O)(=O)CC4S3)c2)cc(OC)c1OC (stereo unspecified)	.	.	.	.	.	-4.4	.
Cc1cccn2c(=O)c3cc(C(=O)NCCC4=CCCCC4)n(C)c3nc12	.	.	.	.	.	-2.1	.
COc1cc(CN2CCN(Cc3c[nH]c4ccccc34)CC2CCO)cc(OC)c1 (stereo unspecified)	.	.	.	.	.	20.9*	>50
